Source: ChEMBL document CHEMBL3227984, “5-Substituted uracil arabinonucleosides as potential antiviral agents” (J Med Chem, 1979)
Active and inactive are the calls of the source. The rule behind the calls is not given here.

Legend:
Human alphaherpesvirus 1 [1] = assay: Antiviral activity against HSV1 KOS infected in primary rabbit kidney cells assessed as inhibition of virus-induced cytopathogenicity; assay type: functional
[2] = tested on: Vesicular stomatitis virus; assay: Antiviral activity against Vesicular stomatitis virus infected in primary rabbit kidney cells assessed as inhibition of virus-induced cytopathogenicity; assay type: functional
Human alphaherpesvirus 1 [3] = assay: Antiviral activity against HSV1 KOS infected in human skin fibroblasts assessed as inhibition of virus-induced cytopathogenicity; assay type: functional, organism-based
[4] = Cytotoxicity against primary rabbit kidney cells assessed as change in cell morphology; assay type: cell-based, Oryctolagus cuniculus
[5] = Cytotoxicity against human skin fibroblasts assessed as change in cell morphology; conditions: skin fibroblast
[6] = Cytotoxicity against primary rabbit kidney cells assessed as inhibition of DNA synthesis by labeled thymidine/2'-deoxyuridine assay; assay type: cell-based, Oryctolagus cuniculus
Summary of the method: (§1)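 DNA synthesis in cultures (primary rabbit kidney cells or human skin fibroblasts) exposed to the analogues was monitored by incorporation of labeled thymidine or labeled 2'-deoxyuridine.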

[7] = Cytotoxicity against human skin fibroblasts assessed as inhibition of DNA synthesis by labeled thymidine/2'-deoxyuridine assay; conditions: skin fibroblast; summary of the method: as §1
[8] = Dissociation constant, pKa of the compound; assay type: physicochemical

| SMILES | ID50 (Human alphaherpesvirus 1 [1]) | ID50 [2] [×10⁻⁴ M] | Antiviral activity (Human alphaherpesvirus 1 [3]) | Activity [4] | Activity [5] | Activity [6] | Activity [7] | pKa [8] |
| --- | --- | --- | --- | --- | --- | --- | --- | --- |
| O=c1ccn([C@@H]2O[C@H](CO)[C@@H](O)[C@@H]2O)c(=O)[nH]1 [ARAURIDINE] | 4.1 ×10⁻⁵ M | >1 | Active | Non-toxic | Non-toxic | – | – | – |
| O=c1[nH]c(=O)n([C@@H]2O[C@H](CO)[C@@H](O)[C@@H]2O)cc1[N+](=O)[O-] | >6.9 ×10⁻⁴ M | >1 | Active | Non-toxic | Non-toxic | Non-toxic | Non-toxic | 5.7 |
| O=c1[nH]c(=O)n([C@@H]2O[C@H](CO)[C@@H](O)[C@@H]2O)cc1O | >3.9 ×10⁻⁴ M | >1 | Active | Non-toxic | Non-toxic | Non-toxic | Non-toxic | 7.8 |
| O=c1[nH]c(=O)n([C@@H]2O[C@H](CO)[C@@H](O)[C@@H]2O)cc1Br | – | – | – | – | – | – | – | 8 |
| N#Cc1cn([C@@H]2O[C@H](CO)[C@@H](O)[C@@H]2O)c(=O)[nH]c1=O | >3.7 ×10⁻⁴ M | >1 | Active | Non-toxic | Non-toxic | Non-toxic | Non-toxic | 6.8 |
| O=c1[nH]c(=O)n([C@@H]2O[C@H](CO)[C@@H](O)[C@@H]2O)cc1I | – | – | – | – | – | – | – | 8 |
| Cc1cn([C@@H]2O[C@H](CO)[C@@H](O)[C@@H]2O)c(=O)[nH]c1=O | 3.9 ×10⁻⁷ M | >1 | Active | Non-toxic | Non-toxic | – | – | – |
